Measurements from ChEMBL document CHEMBL5653631, “A Potent and Selective ULK1 Inhibitor Suppresses Autophagy and Sensitizes Cancer Cells to Nutrient Stress” (iScience, 2018).

Tests used:
[1] = biological target: Tyrosine-protein kinase ABL2 (Homo sapiens) (UniProt P42684); assay: Inhibition of human recombinant ABL2 at 40 nM in presence of ATP by radiometric assay relative to control
Method in brief: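 Panel of 327 recombinant human kinases in radiometric activity assays, each screened in duplicate at a single inhibitor concentration; percent activity remaining relative to vehicle control, percent inhibition taken as 100 minus activity remaining.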

Homo sapiens = species on record: Homo sapiens; assay: Inhibition of human recombinant KHS1 at 40 nM in presence of ATP by radiometric assay relative to control
[2] = biological target: Cyclin-dependent kinase 6 (Homo sapiens) (UniProt Q00534); assay: Inhibition of human recombinant CDK6 at 40 nM related to control ULK1
[3] = biological target: T1, NUAK family SNF1-like kinase 1 (Homo sapiens) (UniProt O60285); assay: Inhibition of human recombinant NuaK1 at 40 nM related to control ULK1
T1 sequence (whole entry): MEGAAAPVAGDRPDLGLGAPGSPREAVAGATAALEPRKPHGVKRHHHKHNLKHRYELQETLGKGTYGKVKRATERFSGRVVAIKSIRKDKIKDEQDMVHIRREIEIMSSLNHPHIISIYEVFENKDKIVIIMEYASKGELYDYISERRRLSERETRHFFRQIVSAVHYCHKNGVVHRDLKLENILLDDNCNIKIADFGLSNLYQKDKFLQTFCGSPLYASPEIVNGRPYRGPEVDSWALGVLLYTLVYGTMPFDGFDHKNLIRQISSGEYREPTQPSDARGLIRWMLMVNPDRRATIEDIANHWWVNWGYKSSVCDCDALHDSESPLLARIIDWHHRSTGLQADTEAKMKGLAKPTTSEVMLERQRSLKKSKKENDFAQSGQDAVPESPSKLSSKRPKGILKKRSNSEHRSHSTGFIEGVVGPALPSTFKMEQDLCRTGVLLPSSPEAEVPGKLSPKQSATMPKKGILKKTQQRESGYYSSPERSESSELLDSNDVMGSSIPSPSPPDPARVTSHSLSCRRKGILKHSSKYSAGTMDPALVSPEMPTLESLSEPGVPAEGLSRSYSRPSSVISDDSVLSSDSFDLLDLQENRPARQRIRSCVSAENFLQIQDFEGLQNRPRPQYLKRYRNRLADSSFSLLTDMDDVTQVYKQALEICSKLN

[4] = biological target: T2, cGMP-dependent protein kinase 1 (Homo sapiens) (UniProt Q13976); assay: Inhibition of human recombinant PKG1 at 40 nM related to control ULK1
T2 sequence (whole entry): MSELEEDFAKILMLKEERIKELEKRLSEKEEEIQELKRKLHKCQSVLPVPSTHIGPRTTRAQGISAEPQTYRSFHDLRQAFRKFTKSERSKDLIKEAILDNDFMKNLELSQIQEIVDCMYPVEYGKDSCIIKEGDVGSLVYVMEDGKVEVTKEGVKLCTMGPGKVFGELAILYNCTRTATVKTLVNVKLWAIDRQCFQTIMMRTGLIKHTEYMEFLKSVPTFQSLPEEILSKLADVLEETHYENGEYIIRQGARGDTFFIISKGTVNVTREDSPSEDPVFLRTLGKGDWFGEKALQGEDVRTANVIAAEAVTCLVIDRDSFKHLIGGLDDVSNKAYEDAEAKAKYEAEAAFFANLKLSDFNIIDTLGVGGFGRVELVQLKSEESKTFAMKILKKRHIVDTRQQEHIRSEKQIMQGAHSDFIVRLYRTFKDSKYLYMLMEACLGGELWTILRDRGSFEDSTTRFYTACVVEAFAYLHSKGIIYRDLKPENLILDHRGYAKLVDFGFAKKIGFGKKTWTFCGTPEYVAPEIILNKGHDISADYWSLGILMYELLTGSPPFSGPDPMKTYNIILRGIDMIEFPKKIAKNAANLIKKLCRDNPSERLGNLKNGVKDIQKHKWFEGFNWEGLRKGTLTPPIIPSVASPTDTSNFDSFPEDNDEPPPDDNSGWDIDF

[5] = biological target: T3, Eukaryotic translation initiation factor 2-alpha kinase 3 (Homo sapiens) (UniProt Q9NZJ5); assay: Inhibition of human recombinant PEK at 500 nM in presence of ATP by radiometric assay relative to control
T3 sequence (whole entry): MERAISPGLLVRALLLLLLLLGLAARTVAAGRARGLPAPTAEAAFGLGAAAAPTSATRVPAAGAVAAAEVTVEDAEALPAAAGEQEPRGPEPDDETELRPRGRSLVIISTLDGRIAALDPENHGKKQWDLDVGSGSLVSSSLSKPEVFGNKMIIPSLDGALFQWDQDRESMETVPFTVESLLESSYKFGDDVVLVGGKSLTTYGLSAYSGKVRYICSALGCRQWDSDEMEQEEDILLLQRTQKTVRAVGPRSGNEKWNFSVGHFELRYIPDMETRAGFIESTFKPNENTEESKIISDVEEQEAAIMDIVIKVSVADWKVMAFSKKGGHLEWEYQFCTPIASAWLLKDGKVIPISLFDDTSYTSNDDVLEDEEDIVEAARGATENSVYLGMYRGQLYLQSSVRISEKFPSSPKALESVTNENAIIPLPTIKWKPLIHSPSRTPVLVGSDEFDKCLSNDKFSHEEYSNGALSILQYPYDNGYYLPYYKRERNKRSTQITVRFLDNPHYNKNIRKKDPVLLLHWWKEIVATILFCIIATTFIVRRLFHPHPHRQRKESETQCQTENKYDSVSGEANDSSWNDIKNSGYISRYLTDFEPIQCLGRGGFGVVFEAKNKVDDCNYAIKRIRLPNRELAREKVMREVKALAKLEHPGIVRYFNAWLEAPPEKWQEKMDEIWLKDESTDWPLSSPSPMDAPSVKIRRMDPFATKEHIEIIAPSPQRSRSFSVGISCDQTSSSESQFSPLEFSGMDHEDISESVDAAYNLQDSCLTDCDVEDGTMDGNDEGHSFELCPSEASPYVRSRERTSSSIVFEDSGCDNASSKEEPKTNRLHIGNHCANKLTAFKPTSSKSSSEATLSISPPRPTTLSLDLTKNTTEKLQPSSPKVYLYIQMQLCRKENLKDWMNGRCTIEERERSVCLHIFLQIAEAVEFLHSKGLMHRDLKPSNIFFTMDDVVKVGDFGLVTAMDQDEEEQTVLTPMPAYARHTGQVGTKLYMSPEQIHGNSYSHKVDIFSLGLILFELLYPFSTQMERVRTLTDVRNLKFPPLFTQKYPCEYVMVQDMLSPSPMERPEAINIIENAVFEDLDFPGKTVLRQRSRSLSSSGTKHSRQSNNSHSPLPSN

[6] = biological target: Interferon-induced, double-stranded RNA-activated protein kinase (Homo sapiens) (UniProt P19525); assay: Inhibition of human recombinant PKR at 500 nM related to control ULK1
[7] = biological target: Serine/threonine-protein kinase PRP4 homolog (Homo sapiens) (UniProt Q13523); assay: Inhibition of human recombinant PRP4 at 500 nM related to control ULK1
[8] = biological target: Fibroblast growth factor receptor 2 (Homo sapiens) (UniProt P21802); assay: Inhibition of human recombinant FGFR2 at 15 nM related to control ULK1
Chain of Fibroblast growth factor receptor 2 (Homo sapiens) (P21802 22-821 limits assumed): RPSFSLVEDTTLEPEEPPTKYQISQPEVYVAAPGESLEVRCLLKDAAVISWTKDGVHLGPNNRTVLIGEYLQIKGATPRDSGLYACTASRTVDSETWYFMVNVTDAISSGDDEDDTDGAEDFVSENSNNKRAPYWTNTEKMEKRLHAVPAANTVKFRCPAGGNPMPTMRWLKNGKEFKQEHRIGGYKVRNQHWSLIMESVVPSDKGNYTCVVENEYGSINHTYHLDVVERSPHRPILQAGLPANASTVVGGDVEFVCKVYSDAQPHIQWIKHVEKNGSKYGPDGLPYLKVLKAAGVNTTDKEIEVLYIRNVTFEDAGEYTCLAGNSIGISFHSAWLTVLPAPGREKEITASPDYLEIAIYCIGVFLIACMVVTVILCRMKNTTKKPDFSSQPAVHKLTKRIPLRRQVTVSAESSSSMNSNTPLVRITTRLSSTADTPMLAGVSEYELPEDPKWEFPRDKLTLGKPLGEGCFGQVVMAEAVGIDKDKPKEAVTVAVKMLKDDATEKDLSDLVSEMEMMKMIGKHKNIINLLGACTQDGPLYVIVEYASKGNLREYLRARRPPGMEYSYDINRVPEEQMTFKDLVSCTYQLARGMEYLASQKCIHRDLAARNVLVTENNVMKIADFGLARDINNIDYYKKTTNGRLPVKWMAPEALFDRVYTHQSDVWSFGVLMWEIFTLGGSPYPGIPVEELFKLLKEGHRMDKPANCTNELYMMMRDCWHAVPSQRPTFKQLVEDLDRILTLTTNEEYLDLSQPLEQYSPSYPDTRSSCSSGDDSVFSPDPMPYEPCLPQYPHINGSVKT

Chain of Serine/threonine-protein kinase PRP4 homolog (Homo sapiens) (Q13523 whole entry): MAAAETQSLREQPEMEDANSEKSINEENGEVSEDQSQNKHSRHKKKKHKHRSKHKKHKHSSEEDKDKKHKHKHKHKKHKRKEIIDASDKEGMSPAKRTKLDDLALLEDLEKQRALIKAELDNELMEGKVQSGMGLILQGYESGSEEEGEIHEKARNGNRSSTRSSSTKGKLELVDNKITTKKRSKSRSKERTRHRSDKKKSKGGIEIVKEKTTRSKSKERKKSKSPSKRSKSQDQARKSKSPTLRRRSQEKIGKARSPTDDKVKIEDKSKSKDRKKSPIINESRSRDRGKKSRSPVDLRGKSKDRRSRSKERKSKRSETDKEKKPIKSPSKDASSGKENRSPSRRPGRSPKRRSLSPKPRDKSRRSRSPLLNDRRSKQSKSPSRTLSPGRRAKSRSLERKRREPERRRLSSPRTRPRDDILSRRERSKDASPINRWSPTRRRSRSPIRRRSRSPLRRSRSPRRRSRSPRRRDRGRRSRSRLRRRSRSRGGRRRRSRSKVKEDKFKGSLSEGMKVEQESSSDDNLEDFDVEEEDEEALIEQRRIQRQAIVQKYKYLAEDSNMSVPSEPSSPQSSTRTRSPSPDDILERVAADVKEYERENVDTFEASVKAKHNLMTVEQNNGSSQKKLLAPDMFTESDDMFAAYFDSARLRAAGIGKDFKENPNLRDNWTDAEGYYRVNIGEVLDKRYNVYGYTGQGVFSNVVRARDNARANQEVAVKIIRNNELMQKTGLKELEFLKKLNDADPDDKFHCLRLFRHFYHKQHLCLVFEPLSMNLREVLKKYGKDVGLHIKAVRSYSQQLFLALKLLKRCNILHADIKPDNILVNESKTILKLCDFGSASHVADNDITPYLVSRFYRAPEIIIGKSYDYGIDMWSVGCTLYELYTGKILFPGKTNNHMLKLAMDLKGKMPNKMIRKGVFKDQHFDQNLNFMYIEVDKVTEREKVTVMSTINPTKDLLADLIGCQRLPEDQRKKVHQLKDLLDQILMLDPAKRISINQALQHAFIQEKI
Chain of Interferon-induced, double-stranded RNA-activated protein kinase (Homo sapiens) (P19525 whole entry): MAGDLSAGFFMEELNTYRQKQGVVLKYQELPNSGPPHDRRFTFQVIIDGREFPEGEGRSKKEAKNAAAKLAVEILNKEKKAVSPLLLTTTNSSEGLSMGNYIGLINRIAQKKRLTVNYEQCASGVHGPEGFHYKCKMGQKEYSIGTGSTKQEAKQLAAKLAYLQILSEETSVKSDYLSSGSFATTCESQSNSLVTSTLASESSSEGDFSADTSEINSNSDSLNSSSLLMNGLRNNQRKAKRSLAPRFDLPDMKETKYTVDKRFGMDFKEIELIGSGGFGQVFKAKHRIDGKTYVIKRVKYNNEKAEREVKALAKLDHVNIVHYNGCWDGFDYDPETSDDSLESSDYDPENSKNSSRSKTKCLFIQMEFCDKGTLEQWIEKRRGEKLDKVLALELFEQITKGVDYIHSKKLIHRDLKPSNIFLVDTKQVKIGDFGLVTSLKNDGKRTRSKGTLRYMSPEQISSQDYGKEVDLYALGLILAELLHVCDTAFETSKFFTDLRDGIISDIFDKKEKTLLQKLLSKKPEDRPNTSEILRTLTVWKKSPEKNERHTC
Chain of Cyclin-dependent kinase 6 (Homo sapiens) (Q00534 whole entry): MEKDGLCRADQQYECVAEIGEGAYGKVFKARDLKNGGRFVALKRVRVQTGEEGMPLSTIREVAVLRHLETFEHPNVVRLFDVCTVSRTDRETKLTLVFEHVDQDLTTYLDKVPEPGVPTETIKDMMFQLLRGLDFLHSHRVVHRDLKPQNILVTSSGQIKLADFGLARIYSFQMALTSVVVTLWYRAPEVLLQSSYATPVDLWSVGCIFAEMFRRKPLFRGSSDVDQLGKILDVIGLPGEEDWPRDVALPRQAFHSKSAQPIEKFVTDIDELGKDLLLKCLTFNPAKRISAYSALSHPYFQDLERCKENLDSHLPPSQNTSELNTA
Chain of Tyrosine-protein kinase ABL2 (Homo sapiens) (P42684 whole entry): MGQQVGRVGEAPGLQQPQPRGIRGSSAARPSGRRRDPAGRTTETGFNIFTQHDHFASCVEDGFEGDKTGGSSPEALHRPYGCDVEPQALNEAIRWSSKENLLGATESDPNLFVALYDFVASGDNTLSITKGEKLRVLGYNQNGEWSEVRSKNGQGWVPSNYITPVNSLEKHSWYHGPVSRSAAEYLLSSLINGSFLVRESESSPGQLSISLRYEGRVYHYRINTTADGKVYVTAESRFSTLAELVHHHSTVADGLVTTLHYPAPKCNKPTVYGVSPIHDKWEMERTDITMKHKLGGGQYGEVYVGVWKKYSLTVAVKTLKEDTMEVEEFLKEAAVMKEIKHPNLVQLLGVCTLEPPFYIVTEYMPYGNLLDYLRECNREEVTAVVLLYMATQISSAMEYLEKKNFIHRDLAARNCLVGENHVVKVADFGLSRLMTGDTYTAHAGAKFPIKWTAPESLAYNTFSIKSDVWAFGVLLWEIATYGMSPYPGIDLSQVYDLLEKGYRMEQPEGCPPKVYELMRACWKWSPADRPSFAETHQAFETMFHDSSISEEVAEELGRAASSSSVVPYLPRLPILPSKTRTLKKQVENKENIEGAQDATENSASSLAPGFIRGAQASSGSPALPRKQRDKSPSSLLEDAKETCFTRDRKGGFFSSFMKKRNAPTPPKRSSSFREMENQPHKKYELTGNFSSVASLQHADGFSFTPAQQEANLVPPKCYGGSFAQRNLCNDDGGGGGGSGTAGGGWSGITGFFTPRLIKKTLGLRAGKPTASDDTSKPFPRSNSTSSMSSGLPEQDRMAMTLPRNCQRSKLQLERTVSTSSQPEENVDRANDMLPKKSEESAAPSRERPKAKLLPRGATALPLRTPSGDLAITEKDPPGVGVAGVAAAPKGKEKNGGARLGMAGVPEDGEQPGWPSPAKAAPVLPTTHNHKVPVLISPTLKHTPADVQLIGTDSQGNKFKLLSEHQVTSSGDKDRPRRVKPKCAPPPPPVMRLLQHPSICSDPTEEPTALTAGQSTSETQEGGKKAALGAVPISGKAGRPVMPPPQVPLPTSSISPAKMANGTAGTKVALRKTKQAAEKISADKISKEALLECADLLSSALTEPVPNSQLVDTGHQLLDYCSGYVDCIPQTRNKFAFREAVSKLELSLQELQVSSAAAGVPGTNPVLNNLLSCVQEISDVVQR

SMILES: O=C(N[C@@H](C1CC1)C(F)(F)F)c1cc(-c2cnn3cc(-c4ccc(F)cc4)cnc23)cs1
- inhibition [1]: 7%
- inhibition (Homo sapiens): 0%
- fold change (FC) [2]: 0.04
- fold change (FC) [3]: 0.07
- fold change (FC) [4]: 0.08

SMILES: CNC(=O)c1ccccc1Oc1nc(Nc2cc(OC)c(OC)c(OC)c2)ncc1Br
- inhibition [5]: 0%
- fold change (FC) [6]: 0.05
- fold change (FC) [7]: 0.03

SMILES: CC(C)[C@H](NC(=O)c1cc(-c2cnn3cc(-c4ccc(OCCN5CCCCC5)cc4)cnc23)cs1)C(F)(F)F
- fold change (FC) [8]: 0
